# Assay results reported in ChEMBL document CHEMBL4616694, “Selective Covalent Targeting of Mutated EGFR(T790M) with Chlorofluoroacetamide-Pyrimidines” (ACS Med Chem Lett, 2020).
# Activity calls are given as the source filed them. No cut-off for these calls is given here.
# Legend:
# [1] = Selectivity index, ratio of IC50 for human NCI-H292 cells expressing wild type EGFR assessed as reduction in cell viability measured after 72 hrs by MTT assay to IC50 for human NCI-H1975 cells harboring EGFR L858R/T790M mutant assessed as reduction in cell viability measured after 72 hrs by MTT assay; format: functional
# NCI-H1975 = assay: Antiproliferative activity against human NCI-H1975 cells harboring EGFR L858R/T790M mutant assessed as reduction in cell viability measured after 72 hrs by WST assay; format: functional, cell-based; details: NCI-H1975, 72 h
# NCI-H292 = assay: Antiproliferative activity against human NCI-H292 cells expressing wild type EGFR assessed as reduction in cell viability measured after 72 hrs by WST assay; format: functional, cell-based; details: NCI-H292, 72 h
# [2] = Half life of compound in phosphate buffer at pH 7.4 and 37 degree C under neutral aqueous condition in presence of excess glutathione; format: physicochemical; details: phosphate buffer with excess glutathione
# Summary of the method: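 Compound was incubated with excess glutathione under neutral aqueous conditions (pH 7.4, 37 °C), and half-reaction time was determined from the time course.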
# [3] = tested on: Epidermal growth factor receptor (Homo sapiens), P00533 [L858R,T790M]; assay: Irreversible inhibition of EGFR L858R/T790M mutant in human H1975 cells assessed as reduction in autophosphorylation at Y1068 residue at 10 nM measured after 8 hrs post compound washout by Western blot analysis; format: cell-based
# Summary of the method: (§1)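 H1975 cells were treated at 10 nM, and EGFR Y1068 autophosphorylation was assessed by western blot. For irreversibility, compound was washed out of the culture medium and phospho-EGFR was examined for at least 8 h afterwards.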
# [4] = tested on: Epidermal growth factor receptor (Homo sapiens), P00533 [L858R,T790M]; assay: Inhibition of EGFR L858R/T790M mutant in human H1975 cells assessed as reduction in autophosphorylation at Y1068 residue at 10 nM by Western blot analysis; format: cell-based; summary of the method: as §1
# [5] = tested on: Epidermal growth factor receptor (Homo sapiens), P00533 [L858R,T790M]; assay: Binding affinity to recombinant human EGFR L858R/T790M mutant kinase domain assessed as compound-protein adduct formation at 2 uM pretreated with compound followed by subsequent addition of copper-catalyzed azide-alkyne cyclo with rhodamine azide measured after 72 hrs by coomassie brilliant blue staining based in-gel fluorescence assay
# [6] = tested on: Epidermal growth factor receptor (Homo sapiens), P00533 [L858R,T790M]; assay: Binding affinity to recombinant human EGFR L858R/T790M mutant kinase domain expressed in baculovirus infected insect cells assessed as covalent bond formation between protein Cys797 residue-compound by LC-MS/MS analysis
# [7] = tested on: Epidermal growth factor receptor (Homo sapiens), P00533 [L858R,T790M]; assay: Binding affinity to recombinant human EGFR L858R/T790M mutant kinase domain assessed as fluorescent band formation at 2 uM pretreated with compound followed by subsequent addition of copper-catalyzed azide-alkyne cyclo with rhodamine azide measured after 72 hrs by coomassie brilliant blue staining based in-gel fluorescence assay
# [8] = Mean residence time in BALB/c mouse at 25 mg/kg, po administered as single dose measured at 2 hrs; format: ADME, organism-based; details: in vivo
# Summary of the method: (§2)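 Mice received a single oral dose of 25 mg/kg. Plasma compound levels were followed over time, giving peak concentration with its time and mean residence time.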
# Homo sapiens = species: Homo sapiens; assay: Selectivity index, ratio of IC50 for wild type EGFR (unknown origin) to IC50 for human EGFR L858R/T790M mutant expressed in baculovirus infected insect cells
# [9] = Cmax in BALB/c mouse at 25 mg/kg, po administered as single dose measured at 2 hrs; format: ADME, organism-based; parameters: dose 25 mg/kg, route oral; details: in vivo; summary of the method: as §2
# [10] = target: Epidermal growth factor receptor (Homo sapiens) (UniProt P00533); assay: Binding affinity to wild type EGFR expressed in human H292 cells assessed as protein labeling at 1 uM measured after 1 hr by pull down based Western blot analysis
# [11] = tested on: Epidermal growth factor receptor (Homo sapiens), P00533 [L858R,T790M]; assay: Competitive binding affinity to EGFR L858R/T790M mutant expressed in human H1975 cells assessed as SILAC ratio at 5 uM measured after 2 hrs by MS analysis; format: cell-based
# Summary of the method: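 SILAC mass spectrometry in isotopically labeled H1975 cells treated with the probe at 5 µM for 2 h at 37 °C, followed by streptavidin enrichment. Reported values are log2 median SILAC ratios (probe/DMSO or probe/probe) from triplicate MS analyses of a single enriched sample.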
# [12] = target: Epidermal growth factor receptor (Homo sapiens) (UniProt P00533); assay: Competitive binding affinity to EGFR in human H1975 cells assessed as protein labeling at 1 uM pretreated with compound followed by subsequent addition of copper-catalyzed azide-alkyne cyclo with rhodamine azide by in-gel fluorescence assay; format: cell-based; details: TDE = time-dependent effect
# Summary of the method: (§3)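 H1975 cells were labeled over time with 1 µM alkyne probe, with incubations extending to 10 h. Labeled proteins were conjugated to rhodamine-azide by copper-catalyzed azide-alkyne cycloaddition and read by in-gel fluorescence.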
# [13] = tested on: Epidermal growth factor receptor (Homo sapiens), P00533 [L858R,T790M]; assay: Binding affinity to recombinant human EGFR L858R/T790M mutant kinase domain assessed as rapid covalent modification at 2 uM pretreated with compound followed by subsequent addition of copper-catalyzed azide-alkyne cyclo with rhodamine azide measured after 72 hrs by coomassie brilliant blue staining based in-gel fluorescence assay
# [14] = tested on: Epidermal growth factor receptor (Homo sapiens), P00533 [L858R,T790M]; assay: Binding affinity to EGFR L858R/T790M mutant expressed in human H1975 cells assessed as protein labeling at 1 uM measured after 1 hr by pull down based Western blot analysis
# [15] = target: Epidermal growth factor receptor (Homo sapiens) (UniProt P00533); assay: Competitive binding affinity to EGFR in human H1975 cells assessed as protein labeling pretreated with compound followed by subsequent addition of copper-catalyzed azide-alkyne cyclo with rhodamine azide measured after 1 hr by in-gel fluorescence assay; format: cell-based
# Summary of the method: (§4)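 H1975 cells were incubated with the alkyne CFA probe for 1 h at 37 °C. Labeled proteins were clicked to rhodamine-azide by CuAAC and resolved by in-gel fluorescence, with EGFR taken as the 175 kDa band. For competition, excess osimertinib was present. Labeling was also run across probe concentrations, including 1–10 µM.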
# [16] = tested on: Epidermal growth factor receptor (Homo sapiens), P00533 [L858R,T790M]; assay: Competitive binding affinity to EGFR L858R/T790M mutant in human H1975 cells assessed as fluorescent band formation at 5 uM pretreated with compound followed by subsequent addition of copper-catalyzed azide-alkyne cyclo with rhodamine azide measured after 1 hr in presence of osimertinib by in-gel fluorescence assay; format: cell-based; summary of the method: as §4
# [17] = target: Epidermal growth factor receptor (Homo sapiens) (UniProt P00533); assay: Competitive binding affinity to wild type EGFR expressed in human H292 cells assessed as SILAC ratio at 5 uM measured after 2 hrs by MS analysis; format: cell-based
# [18] = tested on: Epidermal growth factor receptor (Homo sapiens), P00533 [L858R,T790M]; assay: Competitive binding affinity to EGFR L858R/T790M in human H1975 cells assessed as fluorescent band formation by measuring molecular weight at 5 uM pretreated with compound followed by subsequent addition of copper-catalyzed azide-alkyne cyclo with rhodamine azide measured after 1 hr by in-gel fluorescence assay; format: cell-based; summary of the method: as §4
# [19] = target: Epidermal growth factor receptor (Homo sapiens) (UniProt P00533); assay: Competitive binding affinity to wild type EGFR expressed in human H292 cells assessed as protein labeling pretreated with compound followed by subsequent addition of copper-catalyzed azide-alkyne cyclo with rhodamine azide incubated for 2 hrs by in-gel fluorescence assay; format: cell-based
# [20] = target: Epidermal growth factor receptor (Homo sapiens) (UniProt P00533); assay: Competitive binding affinity to EGFR in human H1975 cells assessed as protein labeling at 1 uM pretreated with compound followed by subsequent addition of copper-catalyzed azide-alkyne cyclo with rhodamine azide incubated for 10 hrs by in-gel fluorescence assay; format: cell-based; summary of the method: as §3
# [21] = target: Epidermal growth factor receptor (Homo sapiens) (UniProt P00533); assay: Competitive binding affinity to wild type EGFR expressed in human H292 cells assessed as protein labeling at 1 uM pretreated with compound followed by subsequent addition of copper-catalyzed azide-alkyne cyclo with rhodamine azide by in-gel fluorescence assay; format: cell-based; details: TDE = time-dependent effect
# [22] = tested on: Epidermal growth factor receptor (Homo sapiens), P00533 [L858R,T790M]; assay: Binding affinity to recombinant human EGFR L858R/T790M mutant kinase domain assessed as stability of compound-protein adduct at 2 uM pretreated with compound followed by subsequent addition of copper-catalyzed azide-alkyne cyclo with rhodamine azide measured after 24 hrs by coomassie brilliant blue staining based in-gel fluorescence assay
# [23] = target: Epidermal growth factor receptor (Homo sapiens) (UniProt P00533); assay: Competitive binding affinity to wild type EGFR expressed in human HEK293 cells assessed as protein labeling pretreated with compound followed by subsequent addition of copper-catalyzed azide-alkyne cyclo with rhodamine azide incubated for 2 hrs by in-gel fluorescence assay; format: cell-based
# [24] = target: Epidermal growth factor receptor (Homo sapiens) (UniProt P00533); assay: Competitive binding affinity to wild type EGFR expressed in human HEK293 cells assessed as protein labeling at 1 uM pretreated with compound followed by subsequent addition of copper-catalyzed azide-alkyne cyclo with rhodamine azide by in-gel fluorescence assay; format: cell-based; details: TDE = time-dependent effect
structure (smiles),measurement,setting,value
COc1cc(N(C)CCN(C)C)c(NC(=O)C(F)Cl)cc1Nc1ncc(C(F)(F)F)c(-c2c[nH]c3ccccc23)n1 (centres undefined),Ratio IC50,[1],17.3
same,IC50,NCI-H1975,33 nM
same,IC50,NCI-H292,570 nM
COc1cc(N(C)CCN(C)C)c(NC(=O)[C@@H]2CCCN2C(=O)C(F)Cl)cc1Nc1ncc(Cl)c(-c2c[nH]c3ccccc23)n1 (some centres undefined),IC50,NCI-H1975,56 nM
COc1cc(N(C)CCN(C)C)c(NC(=O)[C@H](C)NC(C)=O)cc1Nc1ncc(C(F)(F)F)c(-c2c[nH]c3ccccc23)n1,Ratio IC50,[1],7.8
same,IC50,NCI-H1975,460 nM
same,IC50,NCI-H292,3590 nM
COc1cc(N(C)CCN(C)C)c(NC(=O)[C@H](C)NC(=O)C(F)Cl)cc1Nc1ncc(Cl)c(-c2c[nH]c3ccccc23)n1 (some centres undefined),Ratio IC50,[1],22.9
same,IC50,NCI-H1975,31 nM
same,IC50,NCI-H292,710 nM
COc1cc(N(C)CCN(C)C)c(NC(=O)[C@H](CO)NC(=O)C(F)Cl)cc1Nc1ncc(Cl)c(-c2c[nH]c3ccccc23)n1 (some centres undefined),IC50,NCI-H1975,320 nM
CNC(=O)[C@H](CSC(F)C(=O)N[C@@H](C)C(=O)Nc1cc(Nc2ncc(C(F)(F)F)c(-c3c[nH]c4ccccc34)n2)c(OC)cc1N(C)CCN(C)C)NC(C)=O (some centres undefined),half-life,[2],11.2 h
COc1cc(N(C)CCN(C)C)c(NC(=O)C(F)Cl)cc1Nc1ncc(Cl)c(-c2c[nH]c3ccccc23)n1 (centres undefined),IC50,NCI-H1975,50 nM
COc1cc(N(C)CCN(C)C)c(NC(=O)[C@@H]2CCN2C(=O)C(F)Cl)cc1Nc1ncc(Cl)c(-c2c[nH]c3ccccc23)n1 (some centres undefined),IC50,NCI-H1975,380 nM
COc1cc(N(C)CCN(C)C)c(NC(=O)[C@H](C)NC(=O)C(F)Cl)cc1Nc1ncc(C(F)(F)F)c(-c2c[nH]c3ccccc23)n1 (some centres undefined),inhibition,[3],Active
same,inhibition,[4],Active
same,Activity,[5],Active
same,half-life,[2],49.4 h
same,Activity,[6],Active
same,Activity,[7],Active
same,Ratio IC50,[1],91.3
same,MRT,[8],8.9 h
same,Ratio IC50,Homo sapiens,44.7
same,Cmax,[9],510 nM
same,IC50,NCI-H1975,15 nM
same,IC50,NCI-H292,1370 nM
C#CCCN(C)CCN(C)c1cc(OC)c(Nc2nccc(-c3cn(C)c4ccccc34)n2)cc1NC(=O)C=C,Activity,[10],Active
same,log(ratio),[11],-0.059
same,Activity,[12],Tde
same,Activity,[13],Active
same,Activity,[14],Active
same,IC50,NCI-H1975,72 nM
same,Activity,[15],Dose-dependent effect
C=CC(=O)Nc1cc(Nc2nccc(-c3cn(C)c4ccccc34)n2)c(OC)cc1N(C)CCN(C)C [OSIMERTINIB],Ratio IC50,[1],[…]
same,IC50,NCI-H292,220 nM
COc1cc(N(C)CCN(C)C)c(NC(=O)[C@H](CC(C)C)NC(=O)C(F)Cl)cc1Nc1ncc(Cl)c(-c2c[nH]c3ccccc23)n1 (some centres undefined),IC50,NCI-H1975,52 nM
C#CCCN(C)CCN(C)c1cc(OC)c(Nc2ncc(C(F)(F)F)c(-c3c[nH]c4ccccc34)n2)cc1NC(=O)[C@H](C)NC(=O)C(F)Cl (some centres undefined),Activity,[16],inactive
same,log(ratio),[17],3.2
same,Activity,[18],175 kDa
same,Activity,[10],Active
same,Activity,[19],Dose-dependent effect
same,Activity,[20],Active
same,Activity,[12],Tde
same,Activity,[14],Active
same,Activity,[21],Tde
same,Activity,[22],Active
same,Activity,[23],Dose-dependent effect
same,IC50,NCI-H1975,51 nM
same,Activity,[24],Tde
same,Activity,[15],Dose-dependent effect
COc1cc(N(C)CCN(C)C)c(NC(=O)[C@@H]2C[C@@H](O)CN2C(=O)C(F)Cl)cc1Nc1ncc(Cl)c(-c2c[nH]c3ccccc23)n1 (some centres undefined),IC50,NCI-H1975,150 nM
COc1cc(N(C)CCN(C)C)c(NC(=O)[C@@H](C)NC(=O)C(F)Cl)cc1Nc1ncc(Cl)c(-c2c[nH]c3ccccc23)n1 (some centres undefined),IC50,NCI-H1975,440 nM
COc1cc(N(C)CCN(C)C)c(NC(=O)CNC(=O)C(F)Cl)cc1Nc1ncc(Cl)c(-c2c[nH]c3ccccc23)n1 (centres undefined),IC50,NCI-H1975,130 nM
